Results from ChEMBL document CHEMBL3108692, “Potent Targeting of the STAT3 Protein in Brain Cancer Stem Cells: A Promising Route for Treating Glioblastoma” (ACS Med Chem Lett, 2013).
pIC50, pKd: −log10 of the molar value. Activity calls are given as the source filed them. The rule behind the calls is not given here.

What was measured:
[1] = target: Tyrosine-protein kinase JAK1 (Homo sapiens) (UniProt P23458); assay: Inhibition of JAK1 (unknown origin) SH2 domain expressed in HEK293 cells at 500 nM preincubated for 1 hr followed by compound washout measured after 30 mins by qPCR analysis; format: cell-based
BT73 [2] = assay: Antitumor activity against human BT73 cells xenografted in NOD-SCID mouse assessed as induction of apoptosis in tumor at 10 mg/kg, ip administered as 4 days on/3 days off schedule measured 2 hrs post last dose by TUNEL assay; format: functional, organism-based; parameters: dose 10 mg/kg
Method in brief: (§1)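 Mice were NOD-SCID with orthotopic BT73 human glioma xenografts. Starting on day 7, they received 10 intraperitoneal doses of 10 mg/kg or vehicle on a 4 days on/3 days off schedule. Animals were killed 2 h after the last dose and brain tumors excised. Read-outs were hematoxylin/eosin staining for tumor cellularity and immunohistochemistry for pSTAT3, Ki67 (proliferation) and TUNEL (apoptosis).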

[3] = Cytotoxicity against human 73EF cells assessed as cell viability after 3 days by Alamar Blue assay; conditions: 72 h
[4] = target: Epidermal growth factor receptor (Homo sapiens) (UniProt P00533); assay: Inhibition of EGFR in human 147EF cells after 6 hrs by Western blotting analysis; format: cell-based
[5] = target: Platelet-derived growth factor receptor beta (Homo sapiens) (UniProt P09619); assay: Inhibition of PDGFRB (unknown origin) expressed in HEK293 cells at 500 nM preincubated for 1 hr followed by compound washout measured after 30 mins by qPCR analysis relative to control; format: cell-based
[6] = Cytotoxicity against human 73M cells assessed as cell viability after 8 days by Alamar Blue assay; format: functional, cell-based; conditions: 192 h
cells = conditions: Homo sapiens, 72 h
[7] = target: Tyrosine-protein kinase JAK1 (Homo sapiens) (UniProt P23458); assay: Inhibition of JAK1 (unknown origin) at 5 uM after 120 mins
BT73 [8] = assay: Antitumor activity against human BT73 cells xenografted in NOD-SCID mouse assessed as tumor growth inhibition by measuring downregulation of Ki67 protein expression at 10 mg/kg, ip administered as 4 days on/3 days off schedule measured 2 hrs post last dose; format: functional, organism-based; parameters: dose 10 mg/kg; method in brief: as §1
[9] = Cytotoxicity against human 30M cells assessed as cell viability after 8 days by Alamar Blue assay; format: functional, cell-based; conditions: 192 h
Homo sapiens [10] = species: Homo sapiens; assay: Induction of apoptosis in human 147EF cells assessed as PARP cleavage at 0.1 to 1 uM after 3 hrs by Western blotting analysis; format: functional, cell-based
[11] = Cytotoxicity against human 30M cells assessed as cell viability after 3 days by Alamar Blue assay; conditions: 72 h
[12] = Cytotoxicity against human 67EF cells assessed as cell viability after 3 days by Alamar Blue assay; conditions: 72 h
BT73 [13] = assay: Antitumor activity against human BT73 cells xenografted in NOD-SCID mouse assessed as decrease in tumor size at 10 mg/kg, ip administered as 4 days on/3 days off schedule measured 2 hrs post last dose by hematoxylin/eosin staining; format: functional, organism-based; parameters: dose 10 mg/kg; method in brief: as §1
Mus musculus = assay: In vivo inhibition of STAT3 phosphorylation in tumor of NOD-SCID mouse xenografted with human BT73 cells at 10 mg/kg, ip administered as 4 days on/3 days off schedule measured 2 hrs post last dose; format: functional, organism-based; parameters: dose 10 mg/kg; method in brief: as §1
[14] = target: T1, Signal transducer and activator of transcription 3 (Homo sapiens, UniProt P40763); assay: Inhibition of STAT3 phosphorylation at Y705 in human 73M cells at 1 uM; format: cell-based
Method in brief: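 Human 73M glioblastoma brain tumour stem cells were exposed to the inhibitor alongside the JAK2 inhibitor reference WP1066. Activated STAT3 was then read out by Western blot for STAT3 phosphorylated at Y705.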

[15] = target: Proto-oncogene tyrosine-protein kinase Src (Homo sapiens) (UniProt P12931); assay: Inhibition of Src in human 147EF cells after 6 hrs by Western blotting analysis; format: cell-based
[16] = Cytotoxicity against human 25EF cells assessed as cell viability after 3 days by Alamar Blue assay; conditions: 72 h
[17] = target: Tyrosine-protein kinase Fer (Homo sapiens) (UniProt P16591); assay: Inhibition of FER (unknown origin) SH3 domain expressed in HEK293 cells at 500 nM preincubated for 1 hr followed by compound washout measured after 30 mins by qPCR analysis; format: cell-based
[18] = Cytotoxicity against HF2003 cells assessed as cell viability at 5 uM after 3 days by Alamar Blue assay; format: cell-based; conditions: human, 72 h
Method in brief: (§2)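 Normal human fetal astrocytes (healthy, non-tumor cells) were exposed to compounds at concentrations up to 5 μM, with viability as the cytotoxicity read-out.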

Homo sapiens [19] = species: Homo sapiens; assay: Inhibition of AKT phosphorylation in human 147EF cells at 0.1 to 1 uM after 3 hrs by Western blotting analysis; format: cell-based
[20] = target: Tyrosine-protein kinase Fyn (Homo sapiens) (UniProt P06241); assay: Inhibition of FYN (unknown origin) SH3 domain expressed in HEK293 cells at 500 nM preincubated for 1 hr followed by compound washout measured after 30 mins by qPCR analysis; format: cell-based
[21] = target: Proto-oncogene tyrosine-protein kinase Src (Homo sapiens) (UniProt P12931); assay: Inhibition of c-Src (unknown origin) at 5 uM after 120 mins relative to control
[22] = Cytotoxicity against HF2006 cells assessed as cell viability at 5 uM after 3 days by Alamar Blue assay; format: cell-based; conditions: human, 72 h; method in brief: as §2
[23] = target: T2, Signal transducer and activator of transcription 5A (Homo sapiens, UniProt P42229); assay: Binding affinity to His-tagged STAT5 (unknown origin) by SPR spectroscopic analysis
T2 sequence (P42229 whole entry): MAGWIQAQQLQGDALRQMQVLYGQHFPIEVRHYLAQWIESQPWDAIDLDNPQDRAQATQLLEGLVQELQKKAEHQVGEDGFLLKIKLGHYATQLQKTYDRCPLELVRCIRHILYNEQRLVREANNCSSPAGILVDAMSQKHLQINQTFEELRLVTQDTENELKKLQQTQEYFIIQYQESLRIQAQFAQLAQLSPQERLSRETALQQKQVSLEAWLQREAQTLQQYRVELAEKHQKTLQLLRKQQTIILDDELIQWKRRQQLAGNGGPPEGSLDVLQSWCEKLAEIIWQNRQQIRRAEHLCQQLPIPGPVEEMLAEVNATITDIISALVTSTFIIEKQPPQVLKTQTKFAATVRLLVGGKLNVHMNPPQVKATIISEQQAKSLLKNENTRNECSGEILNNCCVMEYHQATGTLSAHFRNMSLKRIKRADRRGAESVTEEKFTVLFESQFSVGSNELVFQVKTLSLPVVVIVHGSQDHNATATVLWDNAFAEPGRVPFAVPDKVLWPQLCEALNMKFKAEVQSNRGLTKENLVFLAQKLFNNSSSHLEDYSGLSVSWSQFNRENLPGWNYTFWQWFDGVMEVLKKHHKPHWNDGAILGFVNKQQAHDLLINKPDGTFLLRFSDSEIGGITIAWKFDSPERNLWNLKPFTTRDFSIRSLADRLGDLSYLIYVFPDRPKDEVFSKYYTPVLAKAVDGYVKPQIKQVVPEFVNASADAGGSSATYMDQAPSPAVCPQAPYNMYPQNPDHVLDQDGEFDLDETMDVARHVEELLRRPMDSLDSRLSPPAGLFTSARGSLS
Method in brief: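 SPR binding to STAT3 and STAT5 proteins was run at several analyte concentrations: 5.000, 1.667, 0.556 and 0.185 μM.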

[24] = target: Tyrosine-protein kinase Fes/Fps (Homo sapiens) (UniProt P07332); assay: Inhibition of FES (unknown origin) SH3 domain expressed in HEK293 cells at 500 nM preincubated for 1 hr followed by compound washout measured after 30 mins by qPCR analysis; format: cell-based
Homo sapiens [25] = species: Homo sapiens; assay: Inhibition of MAPK in human 147EF cells after 6 hrs by Western blotting analysis; format: cell-based
[26] = target: Tyrosine-protein kinase JAK2 (Homo sapiens) (UniProt O60674); assay: Inhibition of JAK2 in human 147EF cells after 6 hrs by Western blotting analysis; format: cell-based
[27] = target: Mitogen-activated protein kinase 3 (Homo sapiens) (UniProt P27361); assay: Inhibition of ERK1 (unknown origin) at 5 uM after 120 mins
[28] = target: Platelet-derived growth factor receptor beta (Homo sapiens) (UniProt P09619); assay: Inhibition of PDGFRB (unknown origin) at 10 uM by enzymatic assay
[29] = target: RAC-alpha serine/threonine-protein kinase (Homo sapiens) (UniProt P31749); assay: Inhibition of AKT1 (unknown origin) at 5 uM after 120 mins
[30] = target: Tyrosine-protein kinase JAK2 (Homo sapiens) (UniProt O60674); assay: Inhibition of JAK2 (unknown origin) at 5 uM after 120 mins relative to control
[31] = Cytotoxicity against human 84EF cells assessed as cell viability after 3 days by Alamar Blue assay; conditions: 72 h
[32] = target: T1, Signal transducer and activator of transcription 3; assay: Inhibition of STAT3 phosphorylation at Y705 in human 147EF cells at 0.1 to 1 uM after 3 hrs by Western blotting analysis; format: cell-based
Homo sapiens [33] = species: Homo sapiens; assay: Inhibition of AKT in human 147EF cells after 6 hrs by Western blotting analysis; format: cell-based
[34] = target: Tyrosine-protein kinase JAK2 (Homo sapiens) (UniProt O60674); assay: Inhibition of JAK2 (unknown origin) SH2 domain expressed in HEK293 cells at 500 nM preincubated for 1 hr followed by compound washout measured after 30 mins by qPCR analysis; format: cell-based

Chain of Tyrosine-protein kinase JAK2 (Homo sapiens) (O60674 whole entry, the tested form may be a part): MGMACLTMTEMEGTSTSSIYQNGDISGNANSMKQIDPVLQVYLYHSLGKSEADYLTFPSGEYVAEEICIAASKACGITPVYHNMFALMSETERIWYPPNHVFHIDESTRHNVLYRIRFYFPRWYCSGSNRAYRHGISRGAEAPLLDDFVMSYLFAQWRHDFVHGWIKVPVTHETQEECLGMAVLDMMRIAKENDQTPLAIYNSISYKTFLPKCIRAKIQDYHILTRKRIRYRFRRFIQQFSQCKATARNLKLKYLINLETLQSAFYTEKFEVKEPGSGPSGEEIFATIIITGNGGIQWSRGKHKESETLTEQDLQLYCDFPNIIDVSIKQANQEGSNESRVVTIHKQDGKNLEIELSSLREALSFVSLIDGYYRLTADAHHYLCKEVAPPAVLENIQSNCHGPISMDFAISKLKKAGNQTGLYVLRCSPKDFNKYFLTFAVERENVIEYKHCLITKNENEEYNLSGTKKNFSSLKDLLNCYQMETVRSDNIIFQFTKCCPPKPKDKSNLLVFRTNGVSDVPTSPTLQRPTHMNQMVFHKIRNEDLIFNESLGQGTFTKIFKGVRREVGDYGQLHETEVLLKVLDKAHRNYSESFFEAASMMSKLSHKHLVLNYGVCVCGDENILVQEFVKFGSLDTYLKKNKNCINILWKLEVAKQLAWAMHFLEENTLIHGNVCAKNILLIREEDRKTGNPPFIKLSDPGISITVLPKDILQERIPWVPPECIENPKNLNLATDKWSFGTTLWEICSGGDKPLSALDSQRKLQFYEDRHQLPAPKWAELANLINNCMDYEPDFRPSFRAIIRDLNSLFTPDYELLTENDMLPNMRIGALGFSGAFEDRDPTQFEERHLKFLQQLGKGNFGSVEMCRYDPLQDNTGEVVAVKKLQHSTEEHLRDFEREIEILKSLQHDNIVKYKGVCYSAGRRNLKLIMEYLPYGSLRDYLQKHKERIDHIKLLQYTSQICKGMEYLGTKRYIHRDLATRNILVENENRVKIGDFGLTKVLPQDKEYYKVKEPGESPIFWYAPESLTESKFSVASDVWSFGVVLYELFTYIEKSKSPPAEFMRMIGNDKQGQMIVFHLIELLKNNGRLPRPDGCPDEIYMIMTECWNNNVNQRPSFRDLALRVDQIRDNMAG
Chain of Platelet-derived growth factor receptor beta (Homo sapiens) (P09619 whole entry): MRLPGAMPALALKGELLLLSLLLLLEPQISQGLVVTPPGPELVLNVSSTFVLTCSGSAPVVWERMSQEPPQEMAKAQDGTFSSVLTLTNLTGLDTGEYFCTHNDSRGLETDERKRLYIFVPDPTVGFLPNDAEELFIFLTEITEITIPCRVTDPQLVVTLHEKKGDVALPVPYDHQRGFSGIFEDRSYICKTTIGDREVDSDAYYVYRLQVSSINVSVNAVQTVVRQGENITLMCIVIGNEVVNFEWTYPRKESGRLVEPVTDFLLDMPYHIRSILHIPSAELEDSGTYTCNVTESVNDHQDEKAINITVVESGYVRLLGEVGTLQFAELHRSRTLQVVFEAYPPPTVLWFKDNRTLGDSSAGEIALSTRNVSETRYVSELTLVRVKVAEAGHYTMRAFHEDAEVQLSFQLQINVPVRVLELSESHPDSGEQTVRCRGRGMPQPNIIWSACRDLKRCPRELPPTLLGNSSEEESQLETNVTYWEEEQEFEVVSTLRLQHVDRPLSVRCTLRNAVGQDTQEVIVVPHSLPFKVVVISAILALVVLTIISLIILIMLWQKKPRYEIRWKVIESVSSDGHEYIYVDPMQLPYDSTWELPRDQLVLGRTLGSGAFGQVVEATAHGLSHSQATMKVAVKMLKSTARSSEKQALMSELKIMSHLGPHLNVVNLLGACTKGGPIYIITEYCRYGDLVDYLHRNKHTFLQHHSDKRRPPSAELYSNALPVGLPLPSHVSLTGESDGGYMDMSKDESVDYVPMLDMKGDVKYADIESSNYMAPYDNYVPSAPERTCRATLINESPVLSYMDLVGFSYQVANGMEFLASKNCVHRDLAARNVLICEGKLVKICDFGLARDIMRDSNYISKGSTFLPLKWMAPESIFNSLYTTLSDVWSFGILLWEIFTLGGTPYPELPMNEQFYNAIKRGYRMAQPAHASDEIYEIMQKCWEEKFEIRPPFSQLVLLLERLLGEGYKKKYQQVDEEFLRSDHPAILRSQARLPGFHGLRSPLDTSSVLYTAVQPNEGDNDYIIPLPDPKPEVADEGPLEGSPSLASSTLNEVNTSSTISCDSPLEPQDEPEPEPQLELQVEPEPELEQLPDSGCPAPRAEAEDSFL
Chain of Proto-oncogene tyrosine-protein kinase Src (Homo sapiens) (P12931 2-536 limits assumed): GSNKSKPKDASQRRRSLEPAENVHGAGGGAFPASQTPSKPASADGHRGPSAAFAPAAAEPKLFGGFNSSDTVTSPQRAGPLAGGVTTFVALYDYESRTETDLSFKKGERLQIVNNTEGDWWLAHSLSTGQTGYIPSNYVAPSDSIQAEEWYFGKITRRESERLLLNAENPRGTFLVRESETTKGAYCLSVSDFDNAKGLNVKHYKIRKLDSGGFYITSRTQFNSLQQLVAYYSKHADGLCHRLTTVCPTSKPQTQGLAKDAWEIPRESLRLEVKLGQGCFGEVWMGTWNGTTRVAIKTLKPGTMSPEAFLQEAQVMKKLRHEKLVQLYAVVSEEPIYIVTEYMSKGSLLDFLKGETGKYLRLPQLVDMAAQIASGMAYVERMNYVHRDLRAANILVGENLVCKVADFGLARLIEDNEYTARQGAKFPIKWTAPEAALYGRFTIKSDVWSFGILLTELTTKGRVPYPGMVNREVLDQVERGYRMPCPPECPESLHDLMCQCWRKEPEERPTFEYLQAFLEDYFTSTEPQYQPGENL
Chain of Tyrosine-protein kinase JAK1 (Homo sapiens) (P23458 whole entry, the tested form may be a part): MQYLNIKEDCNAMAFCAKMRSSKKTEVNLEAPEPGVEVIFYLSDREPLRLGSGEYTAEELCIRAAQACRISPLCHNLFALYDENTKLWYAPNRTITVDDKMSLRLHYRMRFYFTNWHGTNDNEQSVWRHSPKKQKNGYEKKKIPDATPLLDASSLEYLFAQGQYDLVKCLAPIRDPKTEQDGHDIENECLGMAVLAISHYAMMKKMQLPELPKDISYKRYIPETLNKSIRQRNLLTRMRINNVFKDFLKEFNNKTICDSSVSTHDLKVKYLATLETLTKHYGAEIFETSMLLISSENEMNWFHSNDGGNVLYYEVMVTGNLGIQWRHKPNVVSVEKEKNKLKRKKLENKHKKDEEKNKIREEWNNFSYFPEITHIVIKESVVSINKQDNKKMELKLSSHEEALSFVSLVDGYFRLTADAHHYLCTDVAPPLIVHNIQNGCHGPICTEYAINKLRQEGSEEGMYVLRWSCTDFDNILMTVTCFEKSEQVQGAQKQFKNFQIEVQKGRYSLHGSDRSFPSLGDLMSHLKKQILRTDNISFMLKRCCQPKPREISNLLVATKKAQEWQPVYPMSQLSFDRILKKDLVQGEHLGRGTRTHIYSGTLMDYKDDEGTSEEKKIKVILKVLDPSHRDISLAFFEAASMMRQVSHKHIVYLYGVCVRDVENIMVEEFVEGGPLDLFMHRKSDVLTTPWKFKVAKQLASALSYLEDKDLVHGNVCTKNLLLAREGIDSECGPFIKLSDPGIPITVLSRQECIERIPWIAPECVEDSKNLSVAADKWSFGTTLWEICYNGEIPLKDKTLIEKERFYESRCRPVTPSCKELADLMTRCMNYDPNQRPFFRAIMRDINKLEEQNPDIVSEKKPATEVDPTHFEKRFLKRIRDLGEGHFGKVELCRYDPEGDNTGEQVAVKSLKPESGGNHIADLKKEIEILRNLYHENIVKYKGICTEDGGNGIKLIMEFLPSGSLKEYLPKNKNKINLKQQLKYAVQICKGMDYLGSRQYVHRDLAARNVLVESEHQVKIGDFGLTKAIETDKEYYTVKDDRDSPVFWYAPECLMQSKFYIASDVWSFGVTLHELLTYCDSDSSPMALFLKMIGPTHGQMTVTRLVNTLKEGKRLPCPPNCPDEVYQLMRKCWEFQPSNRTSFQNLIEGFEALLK
T1 sequence (P40763 whole entry): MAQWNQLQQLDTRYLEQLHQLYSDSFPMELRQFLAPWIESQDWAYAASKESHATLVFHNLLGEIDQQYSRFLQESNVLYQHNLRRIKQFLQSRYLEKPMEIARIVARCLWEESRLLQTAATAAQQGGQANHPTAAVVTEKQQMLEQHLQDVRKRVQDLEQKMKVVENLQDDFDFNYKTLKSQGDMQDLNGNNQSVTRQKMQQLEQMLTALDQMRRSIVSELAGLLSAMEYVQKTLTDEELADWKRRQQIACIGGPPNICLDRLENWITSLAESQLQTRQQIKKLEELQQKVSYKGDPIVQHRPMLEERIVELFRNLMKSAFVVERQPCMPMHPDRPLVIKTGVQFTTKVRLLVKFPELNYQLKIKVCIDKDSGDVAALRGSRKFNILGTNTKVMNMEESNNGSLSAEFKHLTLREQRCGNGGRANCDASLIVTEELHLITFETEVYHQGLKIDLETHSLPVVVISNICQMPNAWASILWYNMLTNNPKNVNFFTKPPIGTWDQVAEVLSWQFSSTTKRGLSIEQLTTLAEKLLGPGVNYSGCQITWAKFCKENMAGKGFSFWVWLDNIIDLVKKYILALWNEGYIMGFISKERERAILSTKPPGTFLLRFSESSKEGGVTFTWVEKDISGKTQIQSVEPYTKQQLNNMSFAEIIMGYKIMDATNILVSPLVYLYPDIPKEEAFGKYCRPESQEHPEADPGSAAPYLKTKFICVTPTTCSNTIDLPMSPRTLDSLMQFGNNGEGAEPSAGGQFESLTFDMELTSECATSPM
Chain of Mitogen-activated protein kinase 3 (Homo sapiens) (P27361 whole entry): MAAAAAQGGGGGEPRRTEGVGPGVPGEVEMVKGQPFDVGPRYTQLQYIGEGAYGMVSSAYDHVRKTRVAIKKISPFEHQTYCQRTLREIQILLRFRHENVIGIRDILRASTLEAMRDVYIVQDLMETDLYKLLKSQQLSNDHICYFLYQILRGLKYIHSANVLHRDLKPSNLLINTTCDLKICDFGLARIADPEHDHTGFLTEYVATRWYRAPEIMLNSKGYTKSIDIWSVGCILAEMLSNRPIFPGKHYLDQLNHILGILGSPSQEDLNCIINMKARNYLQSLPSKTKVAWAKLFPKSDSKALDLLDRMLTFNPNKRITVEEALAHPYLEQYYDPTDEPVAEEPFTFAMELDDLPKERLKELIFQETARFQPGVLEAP

Question: Which results are given for CN(CC(=O)N(Cc1ccc(C2CCCCC2)cc1)c1ccc(C(=O)O)cc1)S(=O)(=O)c1c(F)c(F)c(F)c(F)c1F?
Answer: inhibition [1]: inactive; Activity (BT73 [2]): Active; pIC50 [3]: 6.79; inhibition [4]: inactive; inhibition [5]: 35%; pIC50 [6]: 5.99; pIC50 (cells): 7.18; inhibition [7]: inactive; TGI (BT73 [8]): Active; pIC50 [9]: 6.37; Activity (Homo sapiens [10]): Active; pIC50 [11]: 7.00; pIC50 [12]: 6.97; Activity (BT73 [13]): Active; inhibition (Mus musculus): Active; inhibition [14]: Active; inhibition [15]: inactive; pIC50 [16]: 6.63; inhibition [17]: inactive; Activity [18]: Non-toxic; inhibition (Homo sapiens [19]): Active; inhibition [20]: inactive; inhibition [21]: 50%; Activity [22]: Non-toxic; pKd [23]: 6.33; inhibition [24]: inactive; inhibition (Homo sapiens [25]): inactive; inhibition [26]: inactive; inhibition [27]: inactive; inhibition [28]: inactive; inhibition [29]: inactive; inhibition [30]: 50%; pIC50 [31]: 6.99; inhibition [32]: Active; inhibition (Homo sapiens [33]): inactive; inhibition [34]: inactive
